Assay results published in ChEMBL document CHEMBL5696442, “Discovery of type II inhibitors of TGFβ-activated kinase 1 (TAK1) and mitogen-activated protein kinase kinase kinase kinase 2 (MAP4K2)” (J Med Chem, 2015).

Legend:
Type in all cases: cell-based
[1] = target: T1, Ephrin type-B receptor 2 (Homo sapiens) (UniProt P29323); assay: Inhibition of EphB2 ACT labeling site in human A-375 cells at 0.5 uM by KiNativ Profiling analysis relative to control
T1 sequence (whole entry): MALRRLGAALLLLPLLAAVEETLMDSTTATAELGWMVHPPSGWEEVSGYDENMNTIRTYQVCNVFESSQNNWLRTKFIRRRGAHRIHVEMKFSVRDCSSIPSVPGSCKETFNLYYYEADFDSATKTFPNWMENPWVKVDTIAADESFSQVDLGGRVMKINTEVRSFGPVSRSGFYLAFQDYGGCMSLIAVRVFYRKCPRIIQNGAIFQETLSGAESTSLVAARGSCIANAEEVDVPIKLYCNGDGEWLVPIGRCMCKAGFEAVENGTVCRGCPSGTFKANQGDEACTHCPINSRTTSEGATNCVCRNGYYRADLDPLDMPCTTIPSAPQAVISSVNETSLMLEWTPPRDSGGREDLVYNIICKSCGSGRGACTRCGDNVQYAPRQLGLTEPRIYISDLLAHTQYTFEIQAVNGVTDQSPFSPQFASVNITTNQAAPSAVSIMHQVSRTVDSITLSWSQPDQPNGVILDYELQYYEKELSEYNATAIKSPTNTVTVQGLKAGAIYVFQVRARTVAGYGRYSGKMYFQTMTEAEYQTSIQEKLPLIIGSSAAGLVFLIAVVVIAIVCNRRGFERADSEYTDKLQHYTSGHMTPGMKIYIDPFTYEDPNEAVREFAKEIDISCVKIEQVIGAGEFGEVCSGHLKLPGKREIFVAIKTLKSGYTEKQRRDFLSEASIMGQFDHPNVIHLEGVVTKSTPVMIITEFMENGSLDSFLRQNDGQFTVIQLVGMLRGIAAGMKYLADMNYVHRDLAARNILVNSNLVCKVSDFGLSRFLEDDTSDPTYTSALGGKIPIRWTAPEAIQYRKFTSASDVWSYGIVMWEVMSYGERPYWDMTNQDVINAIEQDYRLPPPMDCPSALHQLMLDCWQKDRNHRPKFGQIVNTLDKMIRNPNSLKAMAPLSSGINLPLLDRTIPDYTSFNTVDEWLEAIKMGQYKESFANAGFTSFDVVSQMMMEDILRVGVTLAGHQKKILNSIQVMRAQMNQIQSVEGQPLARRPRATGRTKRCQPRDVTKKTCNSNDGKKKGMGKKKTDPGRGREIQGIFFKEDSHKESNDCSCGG
In short: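 Live A375 melanoma cells were treated with compound at 0.5 or 5 μM, then lysed. Lysates were labeled with a lysine-reactive ATP or ADP-biotin probe. The read-out was protection of each kinase probe-labeling site from labeling, relative to control.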

[2] = target: Ribosomal protein S6 kinase alpha-1 (Homo sapiens) (UniProt Q15418); assay: Inhibition of RSK1 Protein Kinase Domain in human A-375 cells at 0.5 uM by KiNativ Profiling analysis relative to control
Chain of Ribosomal protein S6 kinase alpha-1 (Homo sapiens) (Q15418 whole entry, the tested form may be a part): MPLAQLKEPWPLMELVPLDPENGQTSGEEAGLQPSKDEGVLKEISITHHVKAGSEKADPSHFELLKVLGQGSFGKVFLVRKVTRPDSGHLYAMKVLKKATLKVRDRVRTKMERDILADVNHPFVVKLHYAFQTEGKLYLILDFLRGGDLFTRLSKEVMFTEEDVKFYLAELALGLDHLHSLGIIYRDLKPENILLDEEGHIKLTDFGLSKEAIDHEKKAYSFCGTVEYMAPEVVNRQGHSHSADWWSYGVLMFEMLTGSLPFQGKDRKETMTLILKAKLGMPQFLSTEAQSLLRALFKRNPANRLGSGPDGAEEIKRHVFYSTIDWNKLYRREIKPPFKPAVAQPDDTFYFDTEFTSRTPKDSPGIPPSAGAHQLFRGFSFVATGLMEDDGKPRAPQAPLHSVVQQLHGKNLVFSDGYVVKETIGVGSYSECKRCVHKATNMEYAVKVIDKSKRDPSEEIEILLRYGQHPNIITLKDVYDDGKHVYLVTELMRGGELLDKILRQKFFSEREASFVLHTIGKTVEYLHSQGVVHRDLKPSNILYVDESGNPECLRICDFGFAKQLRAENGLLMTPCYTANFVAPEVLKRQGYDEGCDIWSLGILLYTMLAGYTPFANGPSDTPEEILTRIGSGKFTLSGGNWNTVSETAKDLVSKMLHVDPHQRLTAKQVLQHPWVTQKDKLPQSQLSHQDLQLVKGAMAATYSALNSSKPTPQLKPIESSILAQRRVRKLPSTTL
In short: (§1)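 Live A375 melanoma cells treated with compound at 5 or 0.5 μM, then lysed. Lysate kinases were labeled with a lysine-reactive ATP or ADP-biotin probe. Inhibition was read as protection of labeling sites from the probe.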

[3] = target: T2, Aurora kinase A (Homo sapiens) (UniProt O14965); assay: Inhibition of AurA ATP Loop labeling site in human A-375 cells at 5 uM by KiNativ Profiling analysis relative to control
T2 sequence (whole entry): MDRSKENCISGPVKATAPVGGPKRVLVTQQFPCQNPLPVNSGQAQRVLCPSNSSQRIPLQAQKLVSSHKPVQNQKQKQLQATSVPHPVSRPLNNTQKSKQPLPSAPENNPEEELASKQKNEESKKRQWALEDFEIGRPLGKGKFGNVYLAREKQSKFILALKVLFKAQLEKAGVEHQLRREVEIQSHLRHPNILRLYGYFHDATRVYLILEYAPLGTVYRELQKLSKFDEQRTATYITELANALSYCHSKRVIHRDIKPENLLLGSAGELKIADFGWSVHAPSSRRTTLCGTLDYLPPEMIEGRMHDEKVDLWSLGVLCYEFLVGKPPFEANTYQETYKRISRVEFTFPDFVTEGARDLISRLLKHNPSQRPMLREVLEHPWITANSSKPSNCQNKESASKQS
In short: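 Live A375 melanoma cells were treated with compound at 5 or 0.5 μM, then lysed. The lysates were labeled with a lysine-reactive ATP or ADP-biotin probe. Kinase protection from probe labeling was measured by KiNativ.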

[4] = target: T3, Serine/threonine-protein kinase greatwall (Homo sapiens) (UniProt Q96GX5); assay: Inhibition of MASTL ATP Loop labeling site in human A-375 cells at 0.05 uM by KiNativ Profiling analysis relative to control
T3 sequence (whole entry): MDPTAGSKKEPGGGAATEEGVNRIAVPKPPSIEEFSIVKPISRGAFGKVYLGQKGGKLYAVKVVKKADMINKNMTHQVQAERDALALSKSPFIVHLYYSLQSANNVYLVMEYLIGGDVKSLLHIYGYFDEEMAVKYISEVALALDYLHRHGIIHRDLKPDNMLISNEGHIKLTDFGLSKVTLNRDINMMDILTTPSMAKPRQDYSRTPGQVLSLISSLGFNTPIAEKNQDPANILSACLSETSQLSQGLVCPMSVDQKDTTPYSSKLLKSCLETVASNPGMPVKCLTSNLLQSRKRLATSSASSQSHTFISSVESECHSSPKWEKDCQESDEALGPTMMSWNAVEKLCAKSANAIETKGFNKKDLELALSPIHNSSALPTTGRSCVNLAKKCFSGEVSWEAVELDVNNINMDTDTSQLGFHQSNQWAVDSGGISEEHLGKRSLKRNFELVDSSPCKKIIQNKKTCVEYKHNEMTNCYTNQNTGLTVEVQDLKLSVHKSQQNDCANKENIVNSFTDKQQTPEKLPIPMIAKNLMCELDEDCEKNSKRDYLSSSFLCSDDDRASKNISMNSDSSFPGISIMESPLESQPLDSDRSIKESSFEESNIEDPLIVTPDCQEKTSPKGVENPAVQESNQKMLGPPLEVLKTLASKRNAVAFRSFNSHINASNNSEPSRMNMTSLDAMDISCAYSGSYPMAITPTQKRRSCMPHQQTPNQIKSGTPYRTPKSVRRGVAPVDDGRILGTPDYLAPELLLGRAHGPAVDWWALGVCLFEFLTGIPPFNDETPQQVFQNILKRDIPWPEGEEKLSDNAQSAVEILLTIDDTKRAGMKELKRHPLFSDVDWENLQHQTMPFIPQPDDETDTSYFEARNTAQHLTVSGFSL

[5] = target: Mitogen-activated protein kinase kinase kinase 20 (Homo sapiens, UniProt Q9NYL2); assay: Inhibition of ZAK Lys1 labeling site in human A-375 cells at 0.05 uM by KiNativ Profiling analysis relative to control
Chain of Mitogen-activated protein kinase kinase kinase 20 (Q9NYL2 2-800 limits assumed): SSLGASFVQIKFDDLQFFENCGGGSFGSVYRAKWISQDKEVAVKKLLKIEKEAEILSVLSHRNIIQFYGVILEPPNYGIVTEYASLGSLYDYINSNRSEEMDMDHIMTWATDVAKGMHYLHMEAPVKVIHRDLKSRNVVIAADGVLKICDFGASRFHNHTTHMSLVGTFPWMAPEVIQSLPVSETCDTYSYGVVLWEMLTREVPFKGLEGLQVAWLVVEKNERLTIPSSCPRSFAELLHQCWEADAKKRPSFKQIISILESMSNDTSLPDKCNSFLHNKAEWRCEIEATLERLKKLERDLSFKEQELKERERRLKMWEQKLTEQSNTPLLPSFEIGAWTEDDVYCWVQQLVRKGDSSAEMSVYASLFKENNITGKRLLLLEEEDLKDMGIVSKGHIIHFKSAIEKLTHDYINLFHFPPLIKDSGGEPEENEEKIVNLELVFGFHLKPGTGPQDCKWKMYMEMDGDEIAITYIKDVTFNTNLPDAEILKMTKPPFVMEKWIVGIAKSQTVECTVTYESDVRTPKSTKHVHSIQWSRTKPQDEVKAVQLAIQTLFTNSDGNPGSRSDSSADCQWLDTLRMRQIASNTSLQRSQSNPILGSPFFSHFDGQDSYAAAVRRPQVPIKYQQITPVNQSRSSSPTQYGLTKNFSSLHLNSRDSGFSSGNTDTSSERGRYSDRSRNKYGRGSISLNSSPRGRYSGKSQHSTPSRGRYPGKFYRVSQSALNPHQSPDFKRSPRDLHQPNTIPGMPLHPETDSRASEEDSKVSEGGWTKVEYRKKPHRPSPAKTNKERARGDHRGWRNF

[6] = target: Serine/threonine-protein kinase Nek7 (Homo sapiens) (UniProt Q8TDX7); assay: Inhibition of NEK7 ACT labeling site in human A-375 cells at 5 uM by KiNativ Profiling analysis relative to control
Chain of Serine/threonine-protein kinase Nek7 (Homo sapiens) (Q8TDX7 whole entry, looked up, the tested form may be a part): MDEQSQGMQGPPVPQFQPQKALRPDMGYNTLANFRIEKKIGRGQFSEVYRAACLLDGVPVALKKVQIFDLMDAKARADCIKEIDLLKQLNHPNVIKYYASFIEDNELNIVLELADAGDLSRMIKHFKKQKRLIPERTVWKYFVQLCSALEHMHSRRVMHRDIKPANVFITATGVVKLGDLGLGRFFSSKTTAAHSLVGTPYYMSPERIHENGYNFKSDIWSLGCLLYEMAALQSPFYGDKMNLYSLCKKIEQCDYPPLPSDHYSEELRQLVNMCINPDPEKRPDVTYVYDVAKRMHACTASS

[7] = target: Ribosomal protein S6 kinase alpha-1 (Homo sapiens) (UniProt Q15418); assay: Inhibition of RSK1 domain2 Lys2 labeling site in human A-375 cells at 0.5 uM by KiNativ Profiling analysis relative to control; in short: as §1

| Compound | inhibition [1] [%] | inhibition [2] [%] | inhibition [3] [%] | inhibition [4] [%] | inhibition [5] [%] | inhibition [6] [%] | inhibition [7] [%] |
| --- | --- | --- | --- | --- | --- | --- | --- |
| CCN1CCN(Cc2ccc(NC(=O)c3ccc(C)c(Oc4ccnc5[nH]ccc45)c3)cc2C(F)(F)F)CC1 | -2.2 | 0.9 | 31.4 | 2 | 74.1 | -3.5 | 3 |
| CCN1CCN(Cc2ccc(NC(=O)c3ccc(C)c(/C=C/c4cnc5[nH]ccc5c4OC)c3)cc2C(F)(F)F)CC1 | 55.5 | 3.2 | 48.5 | -6.2 | 80.5 | -6.2 | 1.6 |
